Results as given in ChEMBL document CHEMBL4229508, “Nitric oxide donor-based FFA1 agonists: Design, synthesis and biological evaluation as potential anti-diabetic and anti-thrombotic agents” (Bioorg Med Chem, 2018).

What was measured:
Mus musculus = test: Antidiabetic activity in ICR mouse assessed as reduction in plasma glucose AUC (0 to 90 mins) at 20 mg/kg, po dosed 30 mins prior to glucose challenge by OGTT relative to control; type: functional; set-up: scale not given: the % may be the effect or the level left
Method in brief: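 Male ICR mice, fasted 12 h, randomized into groups (n = 6). Compound was given orally at 20 mg/kg in 0.5% methylcellulose 30 min before an oral glucose load (3 g/kg). Blood glucose was read by test strips at −30, 0, 15, 30, 60 and 90 min. AUC0–90min was calculated; mean ± SD.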

[1] = target: Free fatty acid receptor 1 (Homo sapiens, UniProt O14842); test: Agonist activity at human FFA1 receptor expressed in CHO cells assessed as increase in intracellular calcium levels measured for 90 secs by Fluo 4-AM dye based FLIPR assay; type: functional, cell-based
Method in brief: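 CHO cells stably expressing human FFA1 were seeded at 15 K cells/well and grown 12 h at 37 °C, 5% CO2, then washed with HBSS. Ca2+ flux after compound addition was read on FLIPR for 90 s. Activity = [(A−B)/(C−B)]×100, with B = vehicle and C = 10 µM γ-linolenic acid.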

Platelet [2] = test: Antiplatelet activity in rabbit platelet rich plasma assessed as inhibition of ADP-induced platelet aggregation at 0.1 mM preincubated for 5 mins followed by ADP addition measured up to 5 mins; type: functional; conditions: Oryctolagus cuniculus
Method in brief: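 Rabbit blood was spun at 500 rpm for 10 min to give PRP, and then at 3000 rpm for 10 min to give PPP. PRP was preincubated in duplicate with compound (0.1 mM), vehicle or ticlopidine for 5 min at 37 °C. Aggregation was induced with ADP (10 µM), and light transmission at maximal aggregation was recorded within 5 min. Inhibition % = (A−B)/A×100 versus vehicle. Three independent experiments, mean ± SD.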

Platelet [3] = test: Antiplatelet activity in rabbit platelet rich plasma assessed as inhibition of ADP-induced platelet aggregation at 0.1 mM preincubated for 5 mins followed by ADP addition measured up to 5 mins in presence of NO scavenger carboxy-PTIO; type: functional; conditions: Oryctolagus cuniculus
Method in brief: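 Run as the rabbit PRP turbidimetric assay: compound at 0.1 mM, 5 min preincubation at 37 °C, ADP 10 µM, maximal light transmission recorded within 5 min. Carboxy-PTIO (20 µM) was also incubated with the drug-platelet suspension. Inhibition % is relative to vehicle. Mean ± SD of three independent experiments.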

Free fatty acid receptor 1, sequence (O14842 whole entry): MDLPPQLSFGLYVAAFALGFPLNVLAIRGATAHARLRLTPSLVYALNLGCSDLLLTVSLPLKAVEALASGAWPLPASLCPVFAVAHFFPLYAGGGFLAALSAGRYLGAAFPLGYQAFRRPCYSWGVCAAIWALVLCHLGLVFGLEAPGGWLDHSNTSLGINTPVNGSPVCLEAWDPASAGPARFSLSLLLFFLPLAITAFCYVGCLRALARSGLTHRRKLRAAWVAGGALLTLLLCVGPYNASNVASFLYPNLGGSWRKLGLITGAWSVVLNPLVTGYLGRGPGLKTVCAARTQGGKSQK

Row | EC50 [1] [nM] | Compound | Activity (Mus musculus) [%] | inhibition at 100 µM (Platelet [2]) [%] | inhibition at 100 µM (Platelet [3]) [%]
1 | – | Cc1cc(OCCCS(C)(=O)=O)cc(C)c1-c1cccc(COc2ccc3c(c2)OC[C@H]3CC(=O)O)c1 | 32.3 | – | –
2 | 54.2 | COc1cc(C)c(-c2cccc(COc3ccc(OCC(=O)O)c(F)c3)c2)c(C)c1 | – | – | –
3 | 61.5 | Cc1cc(OCCCO[N+](=O)[O-])cc(C)c1-c1cccc(COc2ccc(OCC(=O)O)c(F)c2)c1 | 41.6 | 10.8 | 1.05
4 | 76.4 | Cc1cc(OCCO[N+](=O)[O-])cc(C)c1-c1cccc(COc2ccc(OCC(=O)O)c(F)c2)c1 | – | 8.28 | 1.34
5 | 93.7 | Cc1cc(OCCCCO[N+](=O)[O-])cc(C)c1-c1cccc(COc2ccc(OCC(=O)O)c(F)c2)c1 | – | 11.1 | 1.15
